For assay [1], the target named is T1, Stromelysin-1 (Homo sapiens, UniProt P08254). The experiment in a line: Inhibition of human MMP-3 using NFF-2 as substrate after 30 mins.
Target sequence in this assay (P08254 whole entry): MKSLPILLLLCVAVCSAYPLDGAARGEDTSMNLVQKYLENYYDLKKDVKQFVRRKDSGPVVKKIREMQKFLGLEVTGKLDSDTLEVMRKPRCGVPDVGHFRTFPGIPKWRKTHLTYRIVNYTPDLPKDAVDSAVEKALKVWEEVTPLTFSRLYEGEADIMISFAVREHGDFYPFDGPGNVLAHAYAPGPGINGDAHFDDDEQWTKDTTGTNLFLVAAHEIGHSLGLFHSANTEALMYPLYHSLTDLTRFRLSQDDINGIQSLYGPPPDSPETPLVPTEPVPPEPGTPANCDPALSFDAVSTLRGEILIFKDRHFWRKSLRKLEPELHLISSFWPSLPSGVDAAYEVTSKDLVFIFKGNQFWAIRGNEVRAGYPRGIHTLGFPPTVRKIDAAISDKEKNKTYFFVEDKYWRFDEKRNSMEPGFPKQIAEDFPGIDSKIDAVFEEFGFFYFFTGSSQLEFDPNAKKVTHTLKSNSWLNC
Assay [2] has as its target T2, A disintegrin and metalloproteinase with thrombospondin motifs 5 (Homo sapiens, UniProt Q9UNA0).
T2 sequence (Q9UNA0 whole entry): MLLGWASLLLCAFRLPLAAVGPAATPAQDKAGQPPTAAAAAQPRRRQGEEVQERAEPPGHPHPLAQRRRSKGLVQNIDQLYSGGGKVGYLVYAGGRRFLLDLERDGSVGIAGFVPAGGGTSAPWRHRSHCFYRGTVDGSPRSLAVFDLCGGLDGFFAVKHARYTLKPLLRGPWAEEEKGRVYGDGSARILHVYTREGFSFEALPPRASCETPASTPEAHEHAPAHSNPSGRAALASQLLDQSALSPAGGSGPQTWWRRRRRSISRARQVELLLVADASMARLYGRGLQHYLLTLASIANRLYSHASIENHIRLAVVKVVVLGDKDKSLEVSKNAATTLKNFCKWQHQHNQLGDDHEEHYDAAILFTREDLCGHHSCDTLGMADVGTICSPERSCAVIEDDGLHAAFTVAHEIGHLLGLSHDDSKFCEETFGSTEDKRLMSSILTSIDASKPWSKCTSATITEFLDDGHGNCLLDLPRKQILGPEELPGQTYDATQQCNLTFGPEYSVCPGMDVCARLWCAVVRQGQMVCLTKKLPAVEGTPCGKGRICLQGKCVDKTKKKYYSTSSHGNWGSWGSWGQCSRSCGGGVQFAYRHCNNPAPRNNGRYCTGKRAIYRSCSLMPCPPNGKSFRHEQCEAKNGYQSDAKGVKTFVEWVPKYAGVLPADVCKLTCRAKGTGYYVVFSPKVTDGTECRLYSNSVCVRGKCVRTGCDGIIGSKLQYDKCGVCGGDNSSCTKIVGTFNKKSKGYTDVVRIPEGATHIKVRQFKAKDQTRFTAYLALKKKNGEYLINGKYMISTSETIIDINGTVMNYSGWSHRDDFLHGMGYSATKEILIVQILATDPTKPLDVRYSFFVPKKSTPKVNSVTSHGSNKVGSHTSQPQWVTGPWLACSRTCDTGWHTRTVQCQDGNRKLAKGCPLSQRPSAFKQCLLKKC
The experiment in a line: Inhibition of human recombinant ADAMTS-5 using QTVTWPDMELPLPRNITEGEARGSVIL-TVKPIFEVSPSPL(biotinyl)K as substrate incubated 10 mins prior to substrate addition measured after 3 hrs by spectrophotometry.

In assay [3] the target is Neutrophil collagenase (Homo sapiens, UniProt P22894). Put plainly: Inhibition of human MMP-8 using Mca-Pro-Cha-Gly-Nva-His-Ala-Dpa-NH2 as substrate after 120 mins.
Sequence of Neutrophil collagenase (P22894 whole entry): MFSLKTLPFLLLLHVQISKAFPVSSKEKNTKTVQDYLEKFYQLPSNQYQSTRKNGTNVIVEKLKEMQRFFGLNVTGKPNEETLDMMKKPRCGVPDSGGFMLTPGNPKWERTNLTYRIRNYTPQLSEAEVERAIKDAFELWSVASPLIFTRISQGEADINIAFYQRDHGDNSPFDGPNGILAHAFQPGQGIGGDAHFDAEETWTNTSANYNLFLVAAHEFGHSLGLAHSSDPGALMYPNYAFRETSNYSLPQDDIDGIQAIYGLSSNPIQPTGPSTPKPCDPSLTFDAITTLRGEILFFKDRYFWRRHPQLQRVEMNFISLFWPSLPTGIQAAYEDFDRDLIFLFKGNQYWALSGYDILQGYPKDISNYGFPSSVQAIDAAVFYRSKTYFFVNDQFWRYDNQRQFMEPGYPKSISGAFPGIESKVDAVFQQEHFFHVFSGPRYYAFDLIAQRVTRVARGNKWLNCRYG
In assay [4] the target is T1, Stromelysin-1. The experiment in a line: Inhibition of human MMP-3 using NFF-2 as substrate at 10 uM after 30 mins.
Target sequence in this assay (P08254 100-477 limits assumed): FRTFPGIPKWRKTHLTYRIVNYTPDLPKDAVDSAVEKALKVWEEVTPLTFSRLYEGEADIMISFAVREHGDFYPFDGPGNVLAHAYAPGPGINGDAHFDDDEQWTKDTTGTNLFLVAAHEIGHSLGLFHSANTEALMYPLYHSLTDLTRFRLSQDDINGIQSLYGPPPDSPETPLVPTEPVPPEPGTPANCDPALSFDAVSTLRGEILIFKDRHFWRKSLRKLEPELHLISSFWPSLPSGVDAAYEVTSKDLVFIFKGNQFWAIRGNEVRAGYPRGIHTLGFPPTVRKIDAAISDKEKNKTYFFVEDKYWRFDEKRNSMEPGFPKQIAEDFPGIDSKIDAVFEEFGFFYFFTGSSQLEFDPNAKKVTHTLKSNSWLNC
Assay [5] concerns the target Disintegrin and metalloproteinase domain-containing protein 17 (Homo sapiens, UniProt P78536). The experiment in a line: Inhibition of human TACE at 10 uM after 5 mins.
Assay [6] has as its target T3, Interstitial collagenase (Homo sapiens) (UniProt P03956).
T3 sequence (whole entry): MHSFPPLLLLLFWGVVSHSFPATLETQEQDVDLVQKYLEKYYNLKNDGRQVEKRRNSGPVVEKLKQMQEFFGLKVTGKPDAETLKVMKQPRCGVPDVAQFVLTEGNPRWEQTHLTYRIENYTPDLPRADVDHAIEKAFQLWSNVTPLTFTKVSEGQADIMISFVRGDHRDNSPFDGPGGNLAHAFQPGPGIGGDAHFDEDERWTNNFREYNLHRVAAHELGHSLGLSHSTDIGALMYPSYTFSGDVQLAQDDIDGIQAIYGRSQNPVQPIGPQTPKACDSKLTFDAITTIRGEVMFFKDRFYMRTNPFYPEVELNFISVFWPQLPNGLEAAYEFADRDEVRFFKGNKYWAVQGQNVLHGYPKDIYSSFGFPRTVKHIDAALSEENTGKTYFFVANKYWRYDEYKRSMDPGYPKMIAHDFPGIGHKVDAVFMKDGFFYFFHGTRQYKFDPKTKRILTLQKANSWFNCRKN
The experiment in a line: Inhibition of human MMP-1 using DNP-Pro-Cha-Gly-Cys(Me)-His-Ala-Lys(n-Me-Abz)-NH2 as substrate at 10 uM after 40 mins.

Assay [7] concerns the target T4, A disintegrin and metalloproteinase with thrombospondin motifs 4 (Homo sapiens, UniProt O75173).
T4 sequence (O75173 whole entry): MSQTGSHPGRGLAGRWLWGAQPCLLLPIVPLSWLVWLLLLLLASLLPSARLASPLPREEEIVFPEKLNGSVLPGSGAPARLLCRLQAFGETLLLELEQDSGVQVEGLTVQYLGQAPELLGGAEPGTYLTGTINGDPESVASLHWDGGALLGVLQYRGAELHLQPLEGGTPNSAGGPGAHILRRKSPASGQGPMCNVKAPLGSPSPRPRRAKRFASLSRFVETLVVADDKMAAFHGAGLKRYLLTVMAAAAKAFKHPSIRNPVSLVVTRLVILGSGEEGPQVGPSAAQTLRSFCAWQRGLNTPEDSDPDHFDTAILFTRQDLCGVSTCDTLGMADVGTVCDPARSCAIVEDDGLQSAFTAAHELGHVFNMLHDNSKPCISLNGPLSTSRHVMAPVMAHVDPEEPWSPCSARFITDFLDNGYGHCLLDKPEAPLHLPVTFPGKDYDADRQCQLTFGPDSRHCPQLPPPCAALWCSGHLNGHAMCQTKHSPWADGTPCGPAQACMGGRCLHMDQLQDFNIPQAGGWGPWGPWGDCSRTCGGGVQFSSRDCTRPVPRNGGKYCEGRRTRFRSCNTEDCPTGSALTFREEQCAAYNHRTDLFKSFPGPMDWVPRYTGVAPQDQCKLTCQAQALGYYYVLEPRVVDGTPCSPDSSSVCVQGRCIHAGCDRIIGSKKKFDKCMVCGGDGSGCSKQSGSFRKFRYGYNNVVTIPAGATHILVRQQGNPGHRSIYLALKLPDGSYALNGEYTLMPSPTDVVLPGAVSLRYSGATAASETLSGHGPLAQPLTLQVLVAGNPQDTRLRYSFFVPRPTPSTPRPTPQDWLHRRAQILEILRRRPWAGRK
The experiment in a line: Inhibition of human recombinant ADAMTS-4 using QTVTWPDMELPLPRNITEGEARGSVIL-TVKPIFEVSPSPL(biotinyl)K as substrate incubated for 10 mins prior to substrate addition measured after 3 hrs by spectrophotometry. The procedure, abridged:
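It was then added to streptavidin wells coated with the biotinylated 41-mer aggrecan peptide and reacted for 3 h at 37 °C. Cleavage product was detected by BC-3 anti-ARGxx ELISA with HRP and TMB, read at 450 nm.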

Assay [8] deals with 72 kDa type IV collagenase (Homo sapiens, UniProt P08253). Put plainly: Inhibition of human MMP-2 using NFF-2 as substrate after 90 mins.
Sequence of 72 kDa type IV collagenase (P08253 whole entry): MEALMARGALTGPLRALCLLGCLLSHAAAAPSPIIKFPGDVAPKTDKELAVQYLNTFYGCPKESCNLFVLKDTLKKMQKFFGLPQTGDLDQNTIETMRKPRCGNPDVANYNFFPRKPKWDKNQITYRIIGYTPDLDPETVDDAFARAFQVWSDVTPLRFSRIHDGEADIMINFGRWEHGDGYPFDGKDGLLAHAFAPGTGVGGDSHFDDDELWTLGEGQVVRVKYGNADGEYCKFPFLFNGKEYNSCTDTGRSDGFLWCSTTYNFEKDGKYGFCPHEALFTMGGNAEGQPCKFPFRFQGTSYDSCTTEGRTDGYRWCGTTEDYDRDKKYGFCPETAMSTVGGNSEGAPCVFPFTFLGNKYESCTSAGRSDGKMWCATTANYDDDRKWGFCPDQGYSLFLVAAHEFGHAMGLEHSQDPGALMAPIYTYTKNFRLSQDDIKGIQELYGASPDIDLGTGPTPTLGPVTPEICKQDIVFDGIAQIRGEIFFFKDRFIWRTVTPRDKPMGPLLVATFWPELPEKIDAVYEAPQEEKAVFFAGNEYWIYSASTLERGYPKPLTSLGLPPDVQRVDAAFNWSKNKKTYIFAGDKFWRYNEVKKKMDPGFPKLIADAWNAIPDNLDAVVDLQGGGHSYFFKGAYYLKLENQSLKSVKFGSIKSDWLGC

Each structure is given as a SMILES string.

Sequence of Disintegrin and metalloproteinase domain-containing protein 17 (P78536 whole entry, the tested form may be a part): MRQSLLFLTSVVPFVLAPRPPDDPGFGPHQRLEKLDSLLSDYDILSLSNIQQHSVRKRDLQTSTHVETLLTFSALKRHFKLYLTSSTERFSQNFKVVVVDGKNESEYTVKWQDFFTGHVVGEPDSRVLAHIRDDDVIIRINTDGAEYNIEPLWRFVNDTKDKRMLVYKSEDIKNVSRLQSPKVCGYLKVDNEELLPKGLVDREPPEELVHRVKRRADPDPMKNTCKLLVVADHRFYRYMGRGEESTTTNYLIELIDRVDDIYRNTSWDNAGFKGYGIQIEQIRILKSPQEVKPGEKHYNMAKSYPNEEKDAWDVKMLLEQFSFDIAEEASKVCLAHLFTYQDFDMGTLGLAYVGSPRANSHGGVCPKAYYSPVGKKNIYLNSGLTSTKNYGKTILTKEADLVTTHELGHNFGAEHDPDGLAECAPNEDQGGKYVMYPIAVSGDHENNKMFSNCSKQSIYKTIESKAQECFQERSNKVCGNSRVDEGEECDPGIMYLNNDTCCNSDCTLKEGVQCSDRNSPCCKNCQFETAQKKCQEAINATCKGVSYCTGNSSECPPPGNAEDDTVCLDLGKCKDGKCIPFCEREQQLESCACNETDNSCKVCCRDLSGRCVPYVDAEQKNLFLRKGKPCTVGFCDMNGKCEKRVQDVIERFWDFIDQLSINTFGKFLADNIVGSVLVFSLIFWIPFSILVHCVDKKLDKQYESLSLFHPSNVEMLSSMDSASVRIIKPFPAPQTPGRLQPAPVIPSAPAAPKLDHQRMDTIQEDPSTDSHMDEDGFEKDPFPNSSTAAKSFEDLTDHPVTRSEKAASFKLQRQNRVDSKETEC

Regarding `O=C(COc1ccc(Cl)cc1)NNC(=S)NCCCCC1CCCCC1`, the half-maximal inhibitory concentration (IC50) (usually the concentration that inhibits the measured activity by half) in assay [1] was over 10 µM; in assay [2], 0.17 µM; in assay [3], 47 µM; in assay [7] it was 0.63 µM; in assay [8], over 10 µM. In addition, the inhibition in assay [4], in assay [5] and in assay [6] was under 10% throughout.
